Screening data: PubChem, The Scripps Research Institute Molecular Screening Center
An excerpt weighted towards active compounds, which were near 1.8% of everything screened.
SIAE primary: human SIAE inhibitors, primary screen, biochemical, fluorescence polarization, FP-Rh probe, 1536-well HTS; Sialate O-acetylesterase (Homo sapiens), Q9HAT2; 370,000 compounds, 0.69% hits; AID 1053197, 2014; SIAE FP-Rh probe binding; inhibition, % at 9.66 µM;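 active means inhibition above a cutoff: mean of compounds within the control limits plus 3 SD of those, cut at about 17% in these data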
Target sequence (Q9HAT2 whole entry, looked up): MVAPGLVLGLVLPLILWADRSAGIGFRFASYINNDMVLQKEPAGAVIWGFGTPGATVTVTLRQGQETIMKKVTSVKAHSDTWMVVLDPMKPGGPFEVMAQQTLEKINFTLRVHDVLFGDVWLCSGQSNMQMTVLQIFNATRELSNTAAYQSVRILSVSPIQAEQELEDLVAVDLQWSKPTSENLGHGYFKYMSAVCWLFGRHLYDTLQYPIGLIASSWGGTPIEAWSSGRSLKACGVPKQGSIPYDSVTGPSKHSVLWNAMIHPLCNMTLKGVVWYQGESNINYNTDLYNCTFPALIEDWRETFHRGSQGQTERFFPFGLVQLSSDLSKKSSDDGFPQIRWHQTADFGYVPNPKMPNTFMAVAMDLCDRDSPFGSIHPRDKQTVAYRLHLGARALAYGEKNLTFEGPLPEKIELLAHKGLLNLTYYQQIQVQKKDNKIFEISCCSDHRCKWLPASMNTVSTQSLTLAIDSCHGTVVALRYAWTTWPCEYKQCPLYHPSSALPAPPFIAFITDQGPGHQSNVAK
Tn6 DDE FP: inhibitors of Tn6 peptide binding to fibrin DD(E), primary screen, biochemical, fluorescence polarization, human fibrin, Tn6 probe | Fibrinogen beta chain (Homo sapiens), P02675 | inhibition, % at 8.3 µM | Fibrin DD(E) TRITC-Tn6 fluorescence polarization displacement | 370,000 compounds, 0.21% hits;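 active means inhibition above a per-campaign cutoff: mean of compounds within control limits plus 3 SD, cut at about 15% in these data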
TCR-CD3 inh: inhibitors of human TCR-CD3 interaction, primary screen, biochemical, fluorescence, TAMRA-labeled TCR probe; AID 651800, 2012; inhibition, % at 9.4 µM; 360,000 compounds, 0.37% hits; T-cell receptor (TCR); in the data active means inhibition above about 19%;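 further: recombinant mutant TCR 2C K166C tagged with TAMRA read by polarization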
ABHD4 inh: ABHD4 inhibitors, primary screen, biochemical, fluorescence polarization, mouse; (Lyso)-N-acylphosphatidylethanolamine lipase (Mus musculus), Q8VD66; purified mABHD4, FP-Rh probe fluorescence polarization; inhibition, % at 8.92 µM; 370,000 compounds, 0.54% hits; AID 720543, 2013;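 active means inhibition exceeding the mean over every tested compound plus 3 SD, cut at about 30% in these data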
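System: mouse ABHD4 enzyme, wild type / Medium: HEPES pH 7.0, NaCl, Pluronic buffer / Reagent: FP-Rh activity-based fluorescent probe / Control set: S159A mutant high control, sample median low control / Detection: fluorescence polarization with parallel and perpendicular emission, 525/598 nm / Schedule: 45 min + 60 min at 25 °C / Compound dosing: 8.92 µM, single dose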
HTRA1 inh: HTRA1 serine protease inhibitors, primary screen, biochemical, fluorescence polarization, HTS; Q92743; recombinant HTRA1, FP-rhodamine activity-based probe; inhibition, % at 5.96 µM; 340,000 compounds, 0.5% hits; AID 504803, 2011; in the data active means inhibition above about 36%
Tn7 DDE FP: inhibitors of Tn7 peptide binding to fibrin DD(E), primary screen, biochemical, fluorescence polarization, human fibrin, Tn7 probe. inhibition, % at 8.3 µM. Fibrinogen beta chain (Homo sapiens), P02675. 370,000 compounds, 0.13% hits. FP displacement of FITC-Tn7 peptide from fibrin DD(E); 0% = median of compound wells per plate;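 active means inhibition above the mean of compounds falling within the control limits plus 3 SD of them, cut at about 14% in these data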
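assay system = human clot-derived fibrin DD(E) complex | quantity = Fibrin-DD(E) at 2 µM final | timing = 10 min preincubation, 3 h with tracer, room temperature | signal = fluorescence polarization | measure = percent inhibition | benchmarks = high control wells with 10 µM unlabelled Aha-Tn7 peptide (full inhibition) | replicates = singlicate testing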
SIAE confirm: human SIAE inhibitors, retest, confirmation, biochemical, fluorescence polarization, FP-Rh probe, triplicate | 2,300 compounds, 13% hits | shares compounds with SIAE primary | inhibition, % at 9.66 µM | SIAE FP-Rh activity-based probe;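 active means mean inhibition of the replicates above the hit cutoff set in the primary screen, cut at about 17% in these data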;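 further: inhibitors lower polarization as more probe stays unbound to SIAE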
Large screens that a line does not name were inactive (follow-up assays come after a bar, where shown).

COc1cccc(NC(=S)Nc2cc(C(=O)O)ccc2N2CC3CC(C2)c2cccc(=O)n2C3)c1 (stereo not drawn)	SIAE primary 18 | SIAE confirm inactive
COc1ccc(NS(=O)(=O)c2cc(NC(=O)c3cccs3)ccc2N2CCCC2)cc1	SIAE primary 26 | SIAE confirm inactive
CCn1nnnc1NCc1ccc(SC)cc1	SIAE primary 17 | SIAE confirm inactive
CC(C)(C)NCCC(O)c1cc(C(F)(F)F)nc2c(C(F)(F)F)cccc12 (stereo not drawn)	SIAE primary 77.7 | SIAE confirm inactive
COc1ccc(C(=O)Nc2nc(CC(=O)NCCc3ccccc3)cs2)cc1	none
COC(=O)[C@]12C[C@H](CC(=O)NCc3ccccc3)C(=O)N(Cc3ccccc3)C1=C[C@H](C1CCCC1)O[C@@H]2C	none (no result: HTRA1 inh)
COCCN(C(=O)c1cc(-c2ccco2)nc2ccccc12)c1c(N)n(Cc2ccccc2)c(=O)[nH]c1=O	SIAE primary 42 | SIAE confirm inactive
O=C(NCc1ccco1)O[C@@H]1CC[C@@]23CCCN2C(=O)CCC[C@H]3C1	none (no result: TCR-CD3 inh, HTRA1 inh)
O=C(N1CCCC1)n1c(Cc2ccccc2)nc2ccccc21	SIAE primary 19 | SIAE confirm inactive
Cc1ccccc1NC1=C/C(=N\S(=O)(=O)c2cccs2)c2ccccc2C1=O	none
N#CC(C#N)=C1C=C2C=C(N3CCOCC3)CCC2CC1 (stereo not drawn)	none
OCCOCCN1CCN(C2=Nc3ccccc3Sc3ccccc32)CC1	none
CCOC(=O)c1c(NC(=O)c2ccoc2C)sc2c1CCC2	SIAE primary 24.1 | SIAE confirm inactive
O=C(NCCO)c1cccc(Nc2nc(-c3ccccc3)c3cc(Cl)ccc3n2)c1	SIAE primary 21.3 | SIAE confirm inactive
Cn1c(=O)n(C)c2cc(CNC(=O)[C@H]3O[C@@H](n4cnc5c(N)ncnc54)[C@H](O)[C@@H]3O)ccc21	none (no result: HTRA1 inh)
CCN(C(=S)Nc1cccc(C)c1)c1ccccc1	SIAE primary 23.5 | SIAE confirm inactive
CCCC(=O)OC[C@H]1CN(C2CCCC2)S(=O)(=O)c2c(Oc3ccc(F)cc3)cccc2O1	none (no result: HTRA1 inh)
Oc1ccc(Nc2nc(-c3ccccc3O)nc3ccccc23)cc1	SIAE primary 25.8 | SIAE confirm inactive
COc1ccc(N2CC(C(=O)Nc3ccc([N+](=O)[O-])cc3Br)CC2=O)cc1 (stereo not drawn)	none
O=C(N=Nc1c(O)[nH]c2ccc([N+](=O)[O-])cc12)c1ccccc1[N+](=O)[O-]	none
C/C(=N\Nc1nc2ccccc2[nH]1)c1ccc2c(c1)OCCO2	SIAE primary 20 | SIAE confirm inactive
Cc1onc(-c2ccc(Cl)cc2)c1-c1ccn(S(=O)(=O)c2ccccc2Cl)n1	none (no result: TCR-CD3 inh, HTRA1 inh)
C[C@@H]1CN(c2ccc(N3CCN(C(=O)OC(C)(C)C)C[C@@H]3C)cc2C#N)C[C@H](C)O1	none (no result: HTRA1 inh)
COc1ccc(C2(O)CN(c3ccc(C)cc3)C3=[N+]2CCCC3)cc1 (stereo not drawn)	SIAE primary 20.0 | SIAE confirm inactive
Cc1cccc(C(=O)NNC(=O)c2ccc3ccccc3c2)c1	none
Cc1cc(S(=O)(=O)c2ccc([N+](=O)[O-])cn2)ccc1Br	SIAE primary 23.7 | SIAE confirm inactive
C=CC[C@H]1c2ccccc2[C@H]2N3N=Cc4ccccc4[C@H]3[C@H](CCCC)C(=O)N2N1C(=O)NCc1ccccc1	none (no result: TCR-CD3 inh, HTRA1 inh)
O=C(Oc1ccc2ccc(=O)oc2c1)C1CCCCC1	SIAE primary 38 | SIAE confirm 34
O=C(CC[C@H]1O[C@@H](n2cnc3c(NC(=O)c4ccccc4)ncnc32)[C@H](O)[C@@H]1O)NCC(F)(F)F	none (no result: HTRA1 inh)
CC(C)CN1C(=O)C[C@]2(C(=O)N(C)c3ccc(NS(=O)(=O)C4CCCCC4)cc32)C1c1ccccc1 (stereo partly drawn)	none (no result: TCR-CD3 inh, HTRA1 inh)
CCc1ccccc1NC(=S)NNC(=O)c1ccccc1Cl	none
